Ecoli rRNA inh: reduced GFP signal of wild-type E. coli, primary screen, bacterial rRNA inhibitor project, GFP/RFP fluorescence, OD600, single point; GFP signal change (wild-type ribosome), % (test concentration not listed); 1.6% of 350,000 active; E. coli WT GFP vs humanized-ribosome RFP mutants, 24 h; stronger effect = lower value; DMSO median 0, no signal -100; AID 720706, 2013;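 active means significant combined selectivity score with lowered wild-type GFP, culture density cut under 30%, mutant RFP and density less affected; inactive means any of these conditions unmet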
ERAP1 inh: human ERAP1 aminopeptidase inhibitors, primary screen, biochemical, single point, plate reader | AID 652197, 2013 | Endoplasmic reticulum aminopeptidase 1 (Homo sapiens), Q9NZ08 | 0.15% of 340,000 active | recombinant ERAP1, Leu-AMC fluorescence, 60 min | inhibition, % at 10.7 µM;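 active means mean replicate inhibition of at least 30%, or all replicates individually reaching that 30% level; inactive means mean below 30% and not every replicate reaching it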;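 further: 0% = neutral control wells and 100% = L-leucinethiol positive control wells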
Target sequence (Q9NZ08 whole entry, looked up): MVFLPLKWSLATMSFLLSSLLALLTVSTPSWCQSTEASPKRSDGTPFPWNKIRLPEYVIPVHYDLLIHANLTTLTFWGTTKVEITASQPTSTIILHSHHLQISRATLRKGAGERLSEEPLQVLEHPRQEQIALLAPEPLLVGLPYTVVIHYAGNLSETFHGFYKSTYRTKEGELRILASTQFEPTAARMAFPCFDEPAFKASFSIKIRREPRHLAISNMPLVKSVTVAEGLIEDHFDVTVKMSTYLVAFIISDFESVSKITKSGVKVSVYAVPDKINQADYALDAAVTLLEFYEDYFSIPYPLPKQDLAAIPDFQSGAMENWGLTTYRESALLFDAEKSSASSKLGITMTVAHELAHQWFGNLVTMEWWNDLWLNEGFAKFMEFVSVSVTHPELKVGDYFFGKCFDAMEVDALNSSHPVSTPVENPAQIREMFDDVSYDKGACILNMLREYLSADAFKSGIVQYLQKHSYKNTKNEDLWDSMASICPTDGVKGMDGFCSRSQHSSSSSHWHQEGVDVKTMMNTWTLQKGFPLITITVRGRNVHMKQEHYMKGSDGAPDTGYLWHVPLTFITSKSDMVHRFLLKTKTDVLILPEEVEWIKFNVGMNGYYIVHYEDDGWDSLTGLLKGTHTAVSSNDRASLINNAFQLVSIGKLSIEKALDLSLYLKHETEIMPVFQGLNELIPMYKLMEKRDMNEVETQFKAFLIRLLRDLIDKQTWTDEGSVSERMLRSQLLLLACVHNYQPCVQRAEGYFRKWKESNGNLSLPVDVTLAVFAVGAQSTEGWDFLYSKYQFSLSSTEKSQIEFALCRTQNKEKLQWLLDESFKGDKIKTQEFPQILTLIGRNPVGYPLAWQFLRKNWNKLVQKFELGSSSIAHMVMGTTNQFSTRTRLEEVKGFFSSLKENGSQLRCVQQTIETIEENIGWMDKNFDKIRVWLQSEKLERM
E-selectin induc: E-selectin induction in HUVECs, primary screen, imaging, HUVEC, immunofluorescence imaging, single point. AID 686992, 2013. activation, % at 7.58 µM. 0.37% of 260,000 active. normalized: neutral wells 0, TNF-alpha wells 100. P16581;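 active means mean E-selectin-positive cell signal at least 10% of the positive control, reached in at least 60% of replicates, without over 20% cell loss; inconclusive means no rule given, readout overlaps actives, possibly toxicity-flagged; inactive means the rest, including those meeting only one limit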
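System: HUVEC, human umbilical vein endothelial cells; quantity: 3,000 cells/well; buffer or medium: EGM-2 medium, gelatin-coated wells; dosing: single-point compound dose; detection: immunofluorescence imaging; evaluation: % PE-positive cells; benchmarks: TNF-alpha, DMSO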
SIRT5 block: SIRT5 desuccinylase inhibitors, primary screen, biochemical, fluorescence imaging, single point, set 5; NAD-dependent protein deacylase sirtuin-5, mitochondrial (Homo sapiens), Q9NXA8; Purified SirT5, succinyl-peptide AMC, trypsin-coupled fluorescence; inhibition, % at 15 µM; 1.1% of 330,000 active; AID 652115, 2013; in the data active means inhibition above about 15%; inconclusive means no clear call, values can overlap the other calls
S100A4 MyoIIA: inhibitors of S100A4-myosin IIA peptide binding, primary screen, biochemical, fluorescence polarization, TAMRA-MyoIIA peptide | Protein S100-A4 (Homo sapiens), P26447 | 0.14% of 360,000 active | inhibition, % at 10.7 µM;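 active means mean inhibition of at least 70% across replicates, with every replicate also reaching that level; inconclusive means mean inhibition reaches 70% but some replicates fall short; inactive means mean inhibition below 70%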
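Material: S100A4 monomer protein | Medium: HEPES pH 7.2 with CaCl2, KCl, NaCl, DTT, Triton | Reagent: Labelled myosin peptide probe, 5 nM | Doses: One dose per compound | Times: 5 min incubation before reading | Benchmarks: Neutral control DMSO, positive control TFP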
MLL AF4-AF9 inh: inhibitors of AF4 peptide binding to AF9, primary screen, biochemical, AlphaScreen, biotin-AF4 peptide, FLAG-AF9, single point; AID 651704, 2012; 0.47% of 350,000 active; inhibition, % at 10 µM; Protein AF-9 (Homo sapiens), P42568;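 active means every replicate reaching a set inhibition limit, whatever the replicate mean, cut at about 25% in these data; inconclusive means mean inhibition reaches that limit but some replicates miss it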;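 further: 0% = plate neutral control median and 100% = total signal loss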
Active calls of the source: *; ? = inconclusive; . = not tested or not shown; ! = repeats disagree. Compounds with a hit are over-represented: about 3.4% of the library has one in this group of screens.

SMILES | Ecoli rRNA inh | ERAP1 inh | E-selectin induc | SIRT5 block | S100A4 MyoIIA | MLL AF4-AF9 inh
COc1cccc(NC(=O)N[C@H]2C=C[C@@H](CC(=O)NCc3ccccn3)O[C@H]2CO)c1 | 0 | -2 | 1 | 5 | 2 | 0
COc1ccc(S(=O)(=O)N(C)C[C@H]2Oc3cc(C#CC4CCCCC4)ccc3S(=O)(=O)N([C@H](C)CO)C[C@H]2C)cc1 | 4 | -3 | 0 | 10 | 4 | -2
CN(C)C(=O)C[C@@H]1C[C@@H]2c3cc(NS(=O)(=O)c4ccc(F)cc4)ccc3O[C@@H]2[C@@H](CO)O1 | -1 | . | 0 | . | . | .
C[C@@H]1CN([C@H](C)CO)C(=O)Cc2cc(N(C)C)ccc2O[C@H]1CN(C)CC1CC1 | 0 | 1 | 0 | 3 | -18 | 5
COCC(=O)N[C@@H]1CC[C@H](CC(=O)NCc2ccc(Cl)cc2)O[C@H]1CO | 2 | -3 | 0 | 8 | -19 | -1
CCn1c(-c2c[nH]c3ccccc23)n[nH]c1=S | -20* | 0 | . | -3 | -4 | 9
Cc1ccc(C(OCC(C)(C)C[N+](C)(C)C)c2ccccc2)cc1 (centres undefined) | -60 | 39* | 0 | -1 | 3 | -17
C[C@@H]1CN([C@H](C)CO)C(=O)Cc2cc(N(C)C)ccc2O[C@@H]1CN(C)Cc1ccc(Oc2ccccc2)cc1 | -5 | 0 | 0 | -1 | -1 | 51*
CCN1CCS/C1=C\C=C\C1=[N+](CC)CCS1 | -32 | 10 | 1 | 18* | 3 | -1
Cc1cccc(-c2ccc([C@H]3[C@H]4CN(C(=O)NC5CCCCC5)CC(=O)N4[C@H]3CO)cc2)c1 | -1 | -2 | 1 | 0 | -3 | 1
CO[C@@H]1CN(C)C(=O)c2cc(C#N)ccc2OCC[C@@H]2CC[C@@H](OC)[C@@H](CN(C)C(=O)[C@H]1C)O2 | 3 | -4 | 0 | -10 | 5 | 0
C[C@@H]1CN([C@@H](C)CO)S(=O)(=O)c2ccc(-c3ccc(C(=O)N(C)C)cc3)cc2O[C@@H]1CN(C)C(=O)C1CCC1 | -5 | 1 | 1 | -4 | -8 | 0
O=C(c1cc(COc2ccc(F)cc2Cl)on1)N1CCSCC1 | -37* | 3 | . | -9 | -8 | -1
CC(C)C(=O)N1CCN(c2ccccc2NC(=O)COc2ccc(C3CCCCC3)cc2)CC1 | 3 | 0 | 0 | 1 | 1 | 0
C[C@H]1CN([C@@H](C)CO)C(=O)c2cc(N(C)C)ccc2O[C@H]1CN(C)S(=O)(=O)c1cn(C)cn1 | -1 | 2 | 415* | -1 | 1 | -3
O=C(/C=C/c1ccc(F)cc1)NC(=S)N1CCN(Cc2ccccc2)CC1 | -34* | 4 | 0 | 0 | -4 | 2
COc1cc(C)ccc1OCc1cc(C(=O)N2CCCCCC2)no1 | -26* | -4 | . | -2 | -3 | -7
COc1cc(NC(C)CCCNC(C)C)c2ncccc2c1OC (centres undefined) | 31 | 2 | 0 | . | 21 | 3
C[C@@H]1CN([C@@H](C)CO)C(=O)c2cccc(NC(=O)c3nc4ccccc4s3)c2O[C@@H]1CN(C)Cc1ccc(C(F)(F)F)cc1 | -7 | 0 | -6 | 18* | 1 | -1
COC(=O)c1ccc(CN2CCCC(CO)(Cc3ccccc3F)C2)cc1 (centres undefined) | -20* | -2 | 0 | 0 | -1 | 2
CCCN1C[C@@H](C)[C@@H](OC)CN(C)C(=O)c2ccc(NC(=O)C3CC3)cc2OC[C@@H]1C | 1 | 1 | 0 | -1 | -3 | -1
CCOc1ccc(CCNC(=O)CCc2nc3ccccc3[nH]2)cc1OCC | -20* | 23 | 2 | 4 | -1 | -1
C[C@H](CO)N1C[C@H](C)[C@@H](CN(C)Cc2cccc(C(=O)O)c2)Oc2cc(C#CCC3CCCC3)ccc2S1(=O)=O | . | . | . | 16* | -1 | 7
O=Nc1c(-c2c(O)[nH]c3cc(Br)ccc23)[nH]c2ccccc12 | -17 | 1 | 66* | -2 | -7 | 4
CCCNC(=S)N1CCC(NC(=O)c2ccc(C)cc2)CC1 | 3 | 2 | . | 25* | 0 | -2
SMILES | Ecoli rRNA inh | ERAP1 inh | E-selectin induc | SIRT5 block | S100A4 MyoIIA | MLL AF4-AF9 inh
CCCCNC(=S)N1CCN(c2ccc(C(C)=O)cc2)CC1 | -22* | . | 2 | -6 | 34 | 3
O=C(Nc1ccccc1N1CCCC1)C1CC(=O)N(Cc2ccccc2)C1 (centres undefined) | -7 | 0 | . | 0 | 0 | -2
O=[N+]([O-])c1ccc(-c2nc(Nc3ccc(O)cc3)c3ccccc3n2)cc1 | 3 | -1 | 0 | -5 | -6 | 1
O=C(CCC1CCCN(Cc2cccc3c2OCO3)C1)NCc1ccc(F)c(F)c1 (centres undefined) | -1 | -2 | 1 | 38* | -8 | 0
Cc1ccc(C[n+]2cc(-c3ccc(Cl)cc3)n3c2CCC3)cc1 | -47* | 2 | -1 | -3 | -3 | 2
COc1ccc(C)cc1NCc1ccc([N+](=O)[O-])cc1 | -2 | -2 | . | -4 | -2 | 23
CNC[C@H]1OCCCC[C@H](C)Oc2ccc(N(C)C)cc2C(=O)N([C@H](C)CO)C[C@@H]1C | 9 | -3 | 2 | -9 | 9 | -5
O=C(Nc1cccc2ccccc12)N1CCN(c2ncccn2)CC1 | -9 | 0 | 0 | 0 | 0 | 3
O=C(Nc1ccccc1)N1CC(=O)N2[C@@H](CO)[C@@H](c3ccc(C#CC4CCCC4)cc3)[C@@H]2C1 | -13 | 0 | 0 | 4 | 4 | 1
O=C(CSc1ccncc1)Nc1ccc(S(=O)(=O)Nc2nccs2)cc1 | 5 | 0 | 1 | . | 5 | -1
COc1cccc(NC(=O)N(C)C[C@H]2Oc3cc(-c4ccccc4F)ccc3S(=O)(=O)N([C@H](C)CO)C[C@H]2C)c1 | 0 | 6 | . | 16* | -7 | 1
COc1ccc(OCCn2c(N)nc3ccccc32)cc1 | -23 | 0 | 0 | 10 | -20 | 5
O=C(/C=C/c1cccc(F)c1)Nc1cc(S(=O)(=O)N2CCOCC2)ccc1Cl | -17* | 0 | . | . | -1 | 1
C[C@H]1CN([C@@H](C)CO)S(=O)(=O)c2ccc(/C=C/c3ccccc3)cc2O[C@@H]1CN(C)Cc1ccc(C(=O)O)cc1 | -12 | 0 | 0 | 25* | 12 | 7
COc1ccc(CN2C[C@H](C)[C@@H](OC)CN(C)C(=O)c3ccc(NC(=O)c4nc5ccccc5s4)cc3OC[C@@H]2C)cc1 | . | 4 | 0 | 102* | 15 | 4
COc1ccc(NC(=O)Nc2ccc3c(c2)C(=O)N([C@@H](C)CO)C[C@@H](C)[C@@H](CN(C)Cc2ccc4c(c2)OCO4)OCCCC[C@@H](C)O3)cc1 | 3 | 2 | 0 | 2 | 4 | 22

From PubChem
